Active and inactive are the calls of the source. The calls are words filed in the database; no cut-off is given here.
Experiments:
[1] = system: HCT-116; assay: Cytotoxicity against human HCT116 cells assessed as growth inhibition by MTS assay; type: functional, cell-based
Summary of the method: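 HCT-116 colorectal cells, cultured as in earlier work, were tested by colorimetric MTS assay. Compounds were supplied in DMSO from a 10 mg mL⁻¹ stock. IC50 came from a four-parameter sigmoidal fit, and values are averages of three measurements. Controls were DMSO (negative) and etoposide (positive, 4 mg mL⁻¹ stock in DMSO).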

[2] = system: HCC44; assay: Cytotoxicity against human HCC44 cells; type: functional, cell-based
[3] = system: Bacillus oceanisediminis; assay: Antibacterial activity against Bacillus oceanisediminis CNY-977 at 10 ug after 48 hrs by disk diffusion method; type: functional
Summary of the method: (§1)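 Kirby–Bauer disk diffusion on LB agar swabbed with inocula from 24 h LB (pH 7.0) precultures grown at rt, 200 rpm. Each 6 mm paper disc carried 10 μg compound, applied as […] in MeOH and dried before placement. Controls were MeOH (10 μL) as negative and ciprofloxacin 5 μg as positive. Plates were incubated 48 h.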

[4] = system: Escherichia coli; assay: Antibacterial activity against Escherichia coli MG1655 at 10 ug after 48 hrs by disk diffusion method; type: functional; conditions: K-12 substr. MG1655; summary of the method: as §1
[5] = Drug metabolism assessed as half life for ammosamide B formation; type: physicochemical
[6] = Stability of the compound in culture medium
[7] = system: HCT-116; assay: Cytotoxicity against human HCT116 cells assessed as growth inhibition at 78.125 ug/ml by MTS assay relative to control; type: functional; conditions: read-out: GI
[8] = Drug metabolism assessed as compound formation from ammosamide C; type: physicochemical
Summary of the method: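 Ammosamide C TFA salt kept at rt in seawater-based A1 medium pH 10.0 (1.0 mg/500 μL; pH 6.8 control), PBS pH 10 (2.0 mg/1.0 mL), saturated NaHCO₃ pH 8.1 (2.0 mg/1.0 mL), or PBS pH 10 with 7 equiv L-cysteine. Products followed over days by analytical C18 ELSD-UV/vis-HPLC (1–60% CH₃CN, 0.1% formic acid), plus LC-HRMS for the buffer reactions.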

[9] = Homo sapiens, HCT-116, read-out: IC50

| Structure (SMILES) | IC50 [1, 9] [µM] | Activity [4] | inhibition of growth at 78.125 µg/mL [7] [%] | IC50 ([1]; hct-116) | further results |
| --- | --- | --- | --- | --- | --- |
| CN1/C(=N/c2ccc(Cl)cc2)c2cc(C(N)=O)nc3c(N)c(Cl)c(N)c1c23 | 39 |  |  |  |  |
| CC(C)/N=C1\c2cc(C(N)=O)nc3c(N)c(Cl)c(N)c(c23)N1C |  |  |  |  | IC50 [2]: 1.1 µM |
| COc1cc([C@@H]2c3cc4c(cc3[C@@H](O[C@@H]3O[C@@H]5CO[C@@H](C)O[C@H]5[C@H](O)[C@H]3O)[C@H]3COC(=O)[C@H]23)OCO4)cc(OC)c1O [ETOPOSIDE] | 0.49 to 4.9 |  |  |  |  |
| C[N+]1=Cc2cc(C(N)=O)nc3c(N)c(Cl)c(N)c1c23 | 5.5 | Active |  |  | Activity [3]: Active; t1/2 [5]: 240 h; Stability [6]: Stable |
| CC(=O)NCCSC1=[N+](C)c2c(N)c(Cl)c(N)c3nc(C(N)=O)cc1c23 |  |  | 26 | Not Active |  |
| CN1C(=S)c2cc(C(N)=O)nc3c(N)c(Cl)c(N)c1c23 |  | Active | 19 | Not Active |  |
| CCCCCC/N=C1\c2cc(C(N)=O)nc3c(N)c(Cl)c(N)c(c23)N1C |  |  |  |  | IC50 [2]: 0.5 µM |
| CN1C(=O)c2cc(C(N)=O)nc3c(N)c(Cl)c(N)c1c23 [AMMOSAMIDE B] | 29 | Active |  |  | Drug metabolism [8]: Metabolite_Detected |
| CNC(=O)c1cc(C(N)=O)nc2c1C(=O)C(=O)C(Cl)=C2N |  |  | 97 | Not Active |  |
| CCCNC1=[N+](C)c2c(N)c(Cl)c(N)c3nc(C(N)=O)cc1c23 | 6.8 |  |  |  |  |
